Test results from the array DNA melting data of Ke et al. (doi:10.1101/2024.01.08.574731).

Legend:
[1] = folding enthalpy; higher = less favourable; fluorescence melt of hairpins on a sequencing array, two-state fit; conditions: sodium 0.088 M
In short: (§1)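 Folding enthalpy and melting temperature were estimated with bootstrapped two-state fits and combined across four replicates by inverse-variance weighting, with fitted temperatures raised by 9.35 °C to match UV melts. The data were Cy3 fluorescence of library hairpins, with annealed Cy3 and quencher oligos, on a sequenced MiSeq flow cell in 50 mM Na-HEPES pH 8.0, 25 mM NaCl, imaged in 2.5 °C steps up to 60 °C and normalised to pre-quench Cy3 and control constructs.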

[2] = melting temperature; fluorescence melt of hairpins on a sequencing array, two-state fit, raised by 9.35 °C to match UV melts; conditions: sodium 0.088 M
In short: as §1

| Sequence | folding enthalpy [1] [kcal/mol] | Tm [2] [°C] |
| --- | --- | --- |
| GTCTCTGCGAAAGCAGAC (((..(((....)))))) | -8.28 | 34.3 |
| GTCTGACGAAAGTCCGAC (((.(((....))).))) | -28.5 | 49 |
| GTCTGACGAAAGTCGAC (((.(((....)))))) | -16.9 | 49 |
| GTCTGACGAAAGTCGGAC (((.(((....))).))) | -35.8 | 62.4 |
| GTCTGAGGAAACCCAGAC (((((.(....).))))) | -31.8 | 45.9 |
| GTCTGAGGAAACTTGGAC (((..((....))..))) | -15.9 | 31.7 |
| GTCTGCCCGAAAGGGGAC (((..(((....)))))) | -10.9 | 34.8 |
| GTCTGCGAAAGCACCGAC ((((((....)))..))) | -12.7 | 32.3 |
| GTCTGCGAAAGCACTGAC ((((((....)))..))) | -15.1 | 36.3 |
| GTCTGCGAAAGCAGTGAC ((((((....)))..))) | -9.57 | 40.5 |
| GTCTGGCGAAAGCCTGAC (((.(((....))).))) | -26.8 | 62 |
| GTCTGGTCGAAAGACGAC (((..(((....)))))) | -17.2 | 41.5 |
| GTCTGTGAAAACAGAC ((((((....)))))) | -36.1 | 57.8 |
| GTCTGTGGAAACACAGAC (((((((....))))))) | -50.5 | 65.1 |
| GTCTTACGAAAGTACGAC (((.(((....))).))) | -34.5 | 43.8 |
| GTCTTACGAAAGTAGGAC (((.(((....))).))) | -28.2 | 48.9 |
| GTCTTACGAAAGTATGAC (((.(((....))).))) | -30.9 | 48.3 |
| GTCTTATCGAAAGATGAC (((..(((....)))))) | -20.1 | 28.5 |
| GTCTTCGAAAGAAGAGAC ((((((....)))..))) | -16.7 | 36.5 |
| GTCTTCGAAAGAAGCGAC ((((((....)))..))) | -20 | 44.7 |
| GTCTTCGAAAGAAGGAC ((((((....))).))) | -16.4 | 41.6 |
| GTCTTCGCGAAAGCGGAC (((..(((....)))))) | -10.6 | 30.4 |
| GTCTTCTCGAAAGAGGAC (((..(((....)))))) | -17.2 | 33.5 |

| Sequence | folding enthalpy [1] [kcal/mol] | Tm [2] [°C] |
| --- | --- | --- |
| GTCTTGGAAACAAGAC ((((((....)))))) | -35.3 | 54.9 |
| GTCTTGGCGAAAGCCGAC (((..(((....)))))) | -9.96 | 37.5 |
| GTCTTGGGAAACTGAGAC ((((..(....)..)))) | -23.8 | 35.1 |
| GTCTTTGGAAACGAAGAC (((((.(....).))))) | -30.6 | 45 |
| GTGAAACGAAAGTTACAC (((.(((....))).))) | -29.7 | 46.2 |
| GTGAAACGAAAGTTGCAC (((.(((....))).))) | -31.2 | 51.6 |
| GTGAAAGGAAACTTTCAC (((((((....))))))) | -50.6 | 54.1 |
| GTGAACGAAAGTTAGCAC ((((((....)))..))) | -12.5 | 29.1 |
| GTGAACGGAAACGTTTGC (..((((....))))..) | -22.6 | 38.9 |
| GTGAAGAAATTCAC (((((....))))) | -18.8 | 38.3 |
| GTGAAGACGAAAGTCCAC (((..(((....)))))) | -18.4 | 41.6 |
| GTGAAGCGAAAGCTACAC (((.(((....))).))) | -30.1 | 55.7 |
| GTGAAGCGAAAGCTGCAC (((.(((....))).))) | -35 | 61 |
| GTGAAGGGAAACCCTCAC ((((.((....)).)))) | -26.9 | 43.3 |
| GTGAAGGGAAACTTTCAC (((((.(....).))))) | -24.8 | 40.2 |
| GTGAATCGAAAGATCCAC (((.(((....))).))) | -27.7 | 43.4 |
| GTGACAACGAAAGTTCAC (((..(((....)))))) | -11.1 | 34.8 |
| GTGACACCGAAAGGTCAC (((..(((....)))))) | -25 | 47.8 |
| GTGACACGAAAGTGCAC (((.(((....)))))) | -17.3 | 53.2 |
| GTGACATCGAAAGATCAC (((..(((....)))))) | -16.2 | 33 |
| GTGACCACGAAAGTGCAC (((..(((....)))))) | -12 | 32 |
| GTGACCCGAAAGGGACAC (((.(((....))).))) | -40.2 | 61.8 |
| GTGACCGAAAGGTACCAC ((((((....)))..))) | -11.6 | 35.1 |

| Sequence | folding enthalpy [1] [kcal/mol] | Tm [2] [°C] |
| --- | --- | --- |
| GTGACCGAAAGGTCGCAC ((((((....)))..))) | -11.1 | 58.6 |
| GTGACCGAAAGGTTACAC ((((((....)))..))) | -16.6 | 49.8 |
| GTGACCGAAAGGTTCCAC ((((((....)))..))) | -9.64 | 33.2 |
| GTGACCTCGAAAGAGCAC (((..(((....)))))) | -14.8 | 30.9 |
| GTGACGCGAAAGCGCCAC (((.(((....))).))) | -33.9 | 68 |
| GTGACGGGAAACCGTCGC (.(((((....))))).) | -24.8 | 62.6 |
| GTGACGGGAAACCGTTAC ((.((((....)))).)) | -22.2 | 51.9 |
| GTGACTGGAAACAATCAC ((((.((....)).)))) | -20.1 | 36 |
| GTGAGACGAAAGTCCCAC (((.(((....))).))) | -27.3 | 50.4 |
| GTGAGACGAAAGTCGCAC (((.(((....))).))) | -31.9 | 64.5 |
| GTGAGAGAAATCTCAC ((((((....)))))) | -32.4 | 51.7 |
| GTGAGAGGAAACCCTCAC (((((.(....).))))) | -26.2 | 43.5 |
| GTGAGAGGAAACTCCCAC (((.(((....))).))) | -24.7 | 36.6 |
| GTGAGAGGAAACTCTCGC (.(((((....))))).) | -27.2 | 51.2 |
| GTGAGCCGAAAGGCACAC (((.(((....))).))) | -28.9 | 59.8 |
| GTGAGCGAAAGCTACCAC ((((((....)))..))) | -10.5 | 35.9 |
| GTGAGCGAAAGCTCCAC ((((((....))).))) | -11.3 | 48.3 |
| GTGAGCGAAAGCTCGCAC ((((((....)))..))) | -11.7 | 55.1 |
| GTGAGCGAAAGCTTCAC ((((((....))).))) | -19.1 | 50.9 |
| GTGAGCGAAAGCTTTCAC ((((((....)))..))) | -10.7 | 32.3 |
| GTGAGCGGAAACACTCAC (((((.(....).))))) | -43.7 | 47.7 |
| GTGAGCGGAAACGCTCGC (.(((((....))))).) | -18.4 | 62.7 |
| GTGAGCGGAAACGTTCAC ((((.((....)).)))) | -41.2 | 52.8 |

| Sequence | folding enthalpy [1] [kcal/mol] | Tm [2] [°C] |
| --- | --- | --- |
| GTGAGGGGAAACCCTTAC ((.((((....)))).)) | -26.7 | 44.5 |
| GTGAGTCCGAAAGGACAC (((..(((....)))))) | -13.1 | 49.6 |
| GTGAGTGGAAACACTTGC (..((((....))))..) | -23.9 | 36.4 |
| GTGATACGAAAGTACAC (((.(((....)))))) | -25.8 | 43.7 |
| GTGATAGGAAACCATCAC (((((.(....).))))) | -34.9 | 39.3 |
| GTGATAGGAAACTATTAC ((.((((....)))).)) | -25.8 | 34.1 |
| GTGATCCGAAAGGAACAC (((.(((....))).))) | -27.5 | 53.6 |
| GTGATCGAAAGATGACAC ((((((....)))..))) | -16.2 | 33.4 |
| GTGATCGCGAAAGCGCAC (((..(((....)))))) | -12.6 | 35.6 |
| GTGATCGGAAACGATCAC (((((((....))))))) | -42.3 | 68.6 |
| GTGATCGGAAACGATTAC ((.((((....)))).)) | -24.4 | 48.2 |
| GTGATGACGAAAGTCCAC (((..(((....)))))) | -18.4 | 35.1 |
| GTGATGGGAAACTATCAC (((((.(....).))))) | -32.2 | 45.6 |
| GTGATTCCGAAAGGACAC (((..(((....)))))) | -15.3 | 31.1 |
| GTGATTGGAAACAGTCAC ((((.((....)).)))) | -36.6 | 45.4 |
| GTGCAACGAAAGTTCAC (((.(((....)))))) | -13.2 | 45.7 |
| GTGCAACGAAAGTTTCAC (((.(((....))).))) | -21.4 | 41 |
| GTGCACGAAAGTGAACAC ((((((....)))..))) | -15.4 | 52 |
| GTGCACGAAAGTGAGCAC ((((((....)))..))) | -32.4 | 51.6 |
| GTGCACGAAAGTGTCAC ((((((....))).))) | -22.3 | 54.5 |
| GTGCACGAAAGTGTGCAC ((((((....)))..))) | -34 | 62.6 |
| GTGCACGGAAACGTGTAC ((.((((....)))).)) | -41.8 | 55.8 |
